The subject of test [1] is Human immunodeficiency virus 1. The experiment in a line: Inhibition of HIV-1 in MT-4 human T-lymphoid cells infected with IIIb isolate. The class given is functional. To be noted: Human immunodeficiency virus 1, T-lymphoid; read-out: CIC95. The method, boiled down: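 Unless otherwise indicated, each value is from a single determination (n = 1).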
Test [2] deals with Human immunodeficiency virus type 1 protease (Human immunodeficiency virus 1, UniProt Q72874). Put plainly: Inhibitory activity against HIV-1 protease.

The values that follow come from ChEMBL document CHEMBL1127636, “The development of cyclic sulfolanes as novel and high-affinity P2 ligands for HIV-1 protease inhibitors” (J Med Chem, 1994).

As usually defined, the IC50 is the midpoint of a concentration-inhibition curve.

Some results are limits rather than exact numbers.

Regarding `C[C@H]1CS(=O)(=O)C[C@H]1OC(=O)N[C@@H](Cc1ccccc1)[C@H](O)CN1C[C@H]2CCCC[C@H]2C[C@H]1C(=O)NC(C)(C)C`, in test [1], the IC95 amounted to 800 nM. Further, half-maximal inhibition in test [2] (IC50) was put at 70 nM.

`CCC[C@H]1[C@@H](OC(=O)N[C@@H](Cc2ccccc2)[C@H](O)CN2C[C@H]3CCCC[C@H]3C[C@H]2C(=O)NC(C)(C)C)CCS1(=O)=O`: the IC95 in test [1] was determined as 400 nM. The midpoint of inhibition in test [2], the IC50, lay at 6.2 nM.

As for `CC(C)(C)NC(=O)[C@@H]1C[C@@H]2CCCC[C@@H]2CN1C[C@@H](O)[C@H](Cc1ccccc1)NC(=O)OC1CS(=O)(=O)C1`, the 50% inhibitory concentration (IC50) in test [2] was 104 nM.

As to `CC[C@H]1[C@@H](OC(=O)N[C@@H](Cc2ccccc2)[C@H](O)CN2C[C@H]3CCCC[C@H]3C[C@H]2C(=O)NC(C)(C)C)CCS1(=O)=O`, the IC95 in test [1] was found to be 400 nM.

Turning to `CCCC[C@H]1[C@@H](OC(=O)N[C@@H](Cc2ccccc2)[C@H](O)CN2C[C@H]3CCCC[C@H]3C[C@H]2C(=O)NC(C)(C)C)CCS1(=O)=O`, in test [1], the IC95 was 400 nM. Besides, 14.9 nM corresponded to half-maximal inhibition in test [2] (IC50).

Consider `CC(C)[C@@H]1[C@H](OC(=O)N[C@@H](Cc2ccccc2)[C@H](O)CN2C[C@H]3CCC[C@H]3C[C@H]2C(=O)NC(C)(C)C)CCS1(=O)=O`, for which the IC95 in test [1] turned out to be 100 nM. Besides, half-maximal inhibition in test [2] (IC50) was put at 3 nM.

Turning to `CCC[C@@H]1[C@H](OC(=O)N[C@@H](Cc2ccccc2)[C@H](O)CN2C[C@H]3CCCC[C@H]3C[C@H]2C(=O)NC(C)(C)C)CCS1(=O)=O`, the IC95 in test [1] worked out at 800 nM. For the same compound, the IC50 in test [2] was determined as 20.1 nM.

On to `C[C@@H]1OCC[C@@H]1OC(=O)N[C@@H](Cc1ccccc1)[C@H](O)CN1C[C@H]2CCCC[C@H]2C[C@H]1C(=O)NC(C)(C)C`, for which, in test [1], the IC95 was 400 nM.

Regarding `CC(C)[C@@H]1[C@H](OC(=O)N[C@@H](Cc2ccccc2)[C@H](O)CN2C[C@H]3CCCC[C@H]3C[C@H]2C(=O)NC(C)(C)C)CCS1(=O)=O`, the IC95 in test [1] turned out to be 50 nM. This compound also had an IC50 in test [2] of 3.5 nM.

Take `C[C@H]1[C@@H](OC(=O)N[C@@H](Cc2ccccc2)[C@H](O)CN2C[C@H]3CCCC[C@H]3C[C@H]2C(=O)NC(C)(C)C)CCS1(=O)=O`: the IC95 in test [1] was found to be 200 nM.

In turn, `CC(C)(C)NC(=O)[C@@H]1C[C@@H]2CCCC[C@@H]2CN1C[C@@H](O)[C@H](Cc1ccccc1)NC(=O)O[C@H]1CCCS(=O)(=O)C1` returned an IC50 in test [2] of 1750 nM.

In the case of `C[C@H]1OCC[C@H]1OC(=O)N[C@@H](Cc1ccccc1)[C@H](O)CN1C[C@H]2CCCC[C@H]2C[C@H]1C(=O)NC(C)(C)C`, the IC95 in test [1] was determined as 1600 nM.

As for `CC(C)(C)NC(=O)[C@@H]1C[C@@H]2CCCC[C@@H]2CN1C[C@@H](O)[C@H](Cc1ccccc1)NC(=O)O[C@H]1CCOC1`, the IC95 in test [1] amounted to 800 nM.

Compound `CC(C)(C)NC(=O)[C@@H]1C[C@@H]2CCCC[C@@H]2CN1C[C@@H](O)[C@H](Cc1ccccc1)NC(=O)O[C@@H]1CCCS(=O)(=O)C1` had a half-inhibitory concentration (IC50) in test [2] of 2070 nM.

Regarding `CC(C)[C@H]1[C@@H](OC(=O)N[C@@H](Cc2ccccc2)[C@H](O)CN2C[C@H]3CCCC[C@H]3C[C@H]2C(=O)NC(C)(C)C)CCS1(=O)=O`, the IC95 in test [1] stood at 200 nM.

On to `CC(C)(C)NC(=O)[C@@H]1C[C@@H]2CCCC[C@@H]2CN1C[C@@H](O)[C@H](Cc1ccccc1)NC(=O)O[C@H]1CCS(=O)(=O)C1`, for which the IC95 in test [1] worked out at 364 nM. The same compound returned an IC50 in test [2] of 76 nM.

As for `CC(C)(C)NC(=O)[C@@H]1C[C@@H]2CCCC[C@@H]2CN1C[C@@H](O)[C@H](Cc1ccccc1)NC(=O)O[C@@H]1CCS(=O)(=O)C1`, the IC95 in test [1] is above 800 nM.

Take `C[C@H]1[C@@H](OC(=O)N[C@@H](Cc2ccccc2)[C@H](O)CN2C[C@H]3CCC[C@H]3C[C@H]2C(=O)NC(C)(C)C)CCS1(=O)=O`: the IC95 in test [1] was 100 nM. The compound further returned an IC50 in test [2] of 12.6 nM.

`CC(C)(C)NC(=O)[C@@H]1C[C@@H]2CCCC[C@@H]2CN1C[C@@H](O)[C@H](Cc1ccccc1)NC(=O)O[C@H]1CCSC1` displayed an IC50 in test [2] of 132 nM.

Regarding `C[C@@H]1[C@H](OC(=O)N[C@@H](Cc2ccccc2)[C@H](O)CN2C[C@H]3CCCC[C@H]3C[C@H]2C(=O)NC(C)(C)C)CCS1(=O)=O`, in test [1], the IC95 was 200 nM.

Turning to `CC(C)(C)NC(=O)[C@@H]1C[C@@H]2CCCC[C@@H]2CN1C[C@@H](O)[C@H](Cc1ccccc1)NC(=O)O[C@@H]1CCS(=O)(=O)[C@@H]1C1CCCC1`, in test [1], the IC95 turned out to be 1500 nM. In test [2], the concentration for half-maximal inhibition (IC50) turned out to be 22.6 nM.

For `CC(C)(C)NC(=O)[C@@H]1C[C@@H]2CCCC[C@@H]2CN1C[C@@H](O)[C@H](Cc1ccccc1)NC(=O)O[C@H]1CCS(=O)(=O)[C@H]1C1CCCC1`, the IC95 in test [1] amounted to 400 nM. For the same compound, in test [2], half-maximal inhibition (IC50) was put at 6.2 nM.

For `CC(C)(C)NC(=O)[C@@H]1C[C@@H]2CCCC[C@@H]2CN1C[C@@H](O)[C@H](Cc1ccccc1)NC(=O)O[C@@H]1CCSC1`, inhibition in test [2] was half-maximal at 220 nM (IC50).

On to `C[C@@H]1CS(=O)(=O)C[C@@H]1OC(=O)N[C@@H](Cc1ccccc1)[C@H](O)CN1C[C@H]2CCCC[C@H]2C[C@H]1C(=O)NC(C)(C)C`, for which the IC95 in test [1] turned out to be 800 nM. The compound further gave a concentration for half-maximal inhibition (IC50) in test [2] of 216 nM.

`CC[C@@H]1[C@H](OC(=O)N[C@@H](Cc2ccccc2)[C@H](O)CN2C[C@H]3CCCC[C@H]3C[C@H]2C(=O)NC(C)(C)C)CCS1(=O)=O`: in test [1], the IC95 was determined as 800 nM.

Turning to `CCCC[C@@H]1[C@H](OC(=O)N[C@@H](Cc2ccccc2)[C@H](O)CN2C[C@H]3CCCC[C@H]3C[C@H]2C(=O)NC(C)(C)C)CCS1(=O)=O`, the IC95 in test [1] worked out at 800 nM. In test [2], 45.8 nM corresponded to half-maximal inhibition (IC50).

For `CC(C)(C)NC(=O)[C@@H]1C[C@@H]2CCC[C@@H]2CN1C[C@@H](O)[C@H](Cc1ccccc1)NC(=O)O[C@H]1CCS(=O)(=O)C1`, in test [1], the IC95 was above 200 nM. The compound also returned an IC50 in test [2] of 11.3 nM.

With `CC(C)(C)NC(=O)[C@@H]1C[C@@H]2CCC[C@@H]2CN1C[C@@H](O)[C@H](Cc1ccccc1)NC(=O)O[C@H]1CCOC1`, in test [1], the IC95 was found to be 400 nM. This compound registered an IC50 in test [2] of 61 nM.

Compound `C[C@H]1C[C@@H](OC(=O)N[C@@H](Cc2ccccc2)[C@H](O)CN2C[C@H]3CCCC[C@H]3C[C@H]2C(=O)NC(C)(C)C)CS1(=O)=O` registered an IC50 in test [2] of 1600 nM.

With `C[C@@H]1C[C@H](OC(=O)N[C@@H](Cc2ccccc2)[C@H](O)CN2C[C@H]3CCCC[C@H]3C[C@H]2C(=O)NC(C)(C)C)CS1(=O)=O`, in test [1], the IC95 is above 400 nM. The compound further showed a concentration for half-maximal inhibition (IC50) in test [2] of 82 nM.
